We go through seven compounds from ChEMBL document CHEMBL4270671, “Pathway-Based Drug Repositioning for Cancers: Computational Prediction and Experimental Validation” (J Med Chem, 2018).

Activity calls are given as the source filed them. The rule behind the calls is not given here.

In series [1] the test system is HET-1A. In words: Reduction in viability of human HET-1A cells after 6 hrs by fluorescence assay. Type of series: cell-based. Summed up:
(§1)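 A single multiplexed triplex kit read cell viability, cytotoxicity and apoptosis, with caspase-3/7 activity as the apoptosis marker. Compounds were tested over a range of concentrations on cancer lines and normal epithelial Het-1A cells, with DMSO as the vehicle control. Read-outs were compared against the DMSO wells.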

The subject of series [2] is A549. As to the kind of experiment: Reduction in viability of human A549 cells after 6 hrs by fluorescence assay. Type of series: functional, cell-based. Summed up:
as §1

In series [3] the test system is Caco-2. In words: Reduction in viability of human Caco2 cells after 6 hrs by fluorescence assay. Type of series: functional, cell-based. In a few lines:
as §1

Series [4] has as its system PC-3. In words: Reduction in viability of human PC3 cells after 6 hrs by fluorescence assay. It is filed as functional, cell-based. Summed up:
as §1

Series [5] concerns ASPC1. In words: Reduction in viability of human AsPC1 cells after 6 hrs by fluorescence assay. Type of series: functional, cell-based. Summed up: as §1
Series [6] has as its system Caco-2. In words: Induction of apoptosis in human Caco2 cells assessed as increase in caspase 3/7 activity after 6 hrs by caspase glo 3/7 assay. Type of series: functional, cell-based. Summed up: as §1
The test system of series [7] is ASPC1. In words: Induction of apoptosis in human AsPC1 cells assessed as increase in caspase 3/7 activity after 6 hrs by caspase glo 3/7 assay. It is filed as functional, cell-based. Summed up: as §1
Series [8] deals with PC-3. As to the kind of experiment: Induction of apoptosis in human PC3 cells assessed as increase in caspase 3/7 activity after 6 hrs by caspase glo 3/7 assay. It is filed as functional, cell-based. In a few lines:
as §1

Series [9] has as its system A549. In words: Induction of apoptosis in human A549 cells assessed as increase in caspase 3/7 activity after 6 hrs by caspase glo 3/7 assay. It is filed as functional, cell-based. In a few lines: as §1
Series [10] has as its system PC-3. As to the kind of experiment: Cytotoxicity against human PC3 cells after 6 hrs by fluorescence assay. It is filed as functional, cell-based. In a few lines: as §1
In series [11] the test system is ASPC1. As to the kind of experiment: Cytotoxicity against human AsPC1 cells after 6 hrs by fluorescence assay. It is filed as functional, cell-based. Summed up: as §1
The test system of series [12] is Caco-2. In words: Cytotoxicity against human Caco2 cells after 6 hrs by fluorescence assay. It is filed as functional, cell-based. Summed up:
as §1

Series [13] deals with HET-1A. As to the kind of experiment: Induction of apoptosis in human HET-1A cells assessed as increase in caspase 3/7 activity after 6 hrs by caspase glo 3/7 assay. Type of series: cell-based. In a few lines:
as §1

The test system of series [14] is A549. In words: Cytotoxicity against human A549 cells after 6 hrs by fluorescence assay. It is filed as functional, cell-based. In a few lines:
as §1

The subject of series [15] is HET-1A. As to the kind of experiment: Cytotoxicity against human HET-1A cells after 6 hrs by fluorescence assay. It is filed as cell-based. Summed up:
as §1

Take `CN1[C@@H]2CCC[C@H]1CC(NC(=O)c1nn(C)c3ccccc13)C2` (stereo partly specified): the Activity entry with HET-1A [1] is listed as “Toxic”. The result in the series with A549 [2], in the series with Caco-2 [3], with PC-3 [4] and in the series with ASPC1 [5] was inactive.
As to `CC(=O)Oc1ccccc1C(=O)Nc1ncc([N+](=O)[O-])s1`, the outcome in the series on Caco-2 [6], in the series with ASPC1 [7], in the series with PC-3 [8] and in the series on A549 [9] was inactive.
As for `CC[C@H]1OC(=O)[C@H](C)[C@@H](O[C@H]2C[C@@](C)(OC)[C@@H](O)[C@H](C)O2)[C@H](C)[C@@H](O[C@@H]2O[C@H](C)C[C@H](N(C)C)[C@H]2O)[C@](C)(O)C[C@@H](C)[C@@H]2N[C@@H](COCCOC)O[C@H]([C@H]2C)[C@]1(C)O` [DIRITHROMYCIN], the Activity result with HET-1A [1] is listed as “Toxic”. For the same compound, the outcome with A549 [2], with Caco-2 [3], in the series on PC-3 [4] and in the series on ASPC1 [5] was inactive.
Turning to `COC(=O)C1=C(C)NC(C)=C(C(=O)OCCN(C)Cc2ccccc2)C1c1cccc([N+](=O)[O-])c1` (stereo unspecified) [NICARDIPINE], the Activity entry in the series with Caco-2 [6], with PC-3 [10], with ASPC1 [11], with Caco-2 [12], in the series on HET-1A [13] and in the series with HET-1A [1] was “Dose-dependent effect” in each case. The Activity result with A549 [14], with A549 [2], in the series on PC-3 [8], in the series on Caco-2 [3], in the series with PC-3 [4] and in the series with HET-1A [15] was “Dose-dependent effect” throughout. In the series on ASPC1 [5], the Activity entry is “Dose-dependent effect”.
On to `O=C(Nc1ccc([N+](=O)[O-])cc1Cl)c1cc(Cl)ccc1O` [NICLOSAMIDE], for which the outcome with Caco-2 [6], in the series on ASPC1 [7] and in the series with A549 [9] was Active. Moreover, the Activity entry in the series with HET-1A [1], with A549 [2], in the series with PC-3 [8], with Caco-2 [3], in the series on PC-3 [4] and in the series on ASPC1 [5] was “Dose-dependent effect” throughout.
For `OC1(c2ccc(Cl)c(C(F)(F)F)c2)CCN(CCCC(c2ccc(F)cc2)c2ccc(F)cc2)CC1` [PENFLURIDOL], the Activity result in the series with Caco-2 [6], with PC-3 [10], in the series on ASPC1 [11], with Caco-2 [12], in the series with HET-1A [13] and in the series on HET-1A [1] was “Dose-dependent effect” in each case. The Activity entry in the series on A549 [14], in the series with A549 [2], in the series on PC-3 [8], with Caco-2 [3], in the series with PC-3 [4] and in the series on HET-1A [15] was “Dose-dependent effect” in each case. Also, the Activity entry with ASPC1 [5] and with A549 [9] was “Dose-dependent effect” in each case. Besides, in the series on ASPC1 [7], the result was Active.
In the case of `CN(C)CCCN1c2ccccc2Sc2ccccc21` [PROMAZINE], the Activity result with Caco-2 [6], with PC-3 [10], in the series on ASPC1 [11], with Caco-2 [12], in the series on HET-1A [13] and in the series with HET-1A [1] was “Dose-dependent effect” throughout. Further, the Activity entry in the series on A549 [14], in the series with A549 [2], in the series on PC-3 [8], in the series on Caco-2 [3], in the series on PC-3 [4] and in the series with HET-1A [15] was “Dose-dependent effect” in each case. Besides, the Activity entry with ASPC1 [5] and in the series on A549 [9] was “Dose-dependent effect” each time. For the same compound, the result in the series on ASPC1 [7] was Active.
